Data set [1] is described as follows: (§1) Binding affinity to reindeer beta-lactoglobulin by fluorescence spectroscopy. On the set-up: species or system Rangifer tarandus.
In data set [2] the target is T1, Beta-lactoglobulin (Bos taurus) (UniProt P02754).
T1 sequence (whole entry): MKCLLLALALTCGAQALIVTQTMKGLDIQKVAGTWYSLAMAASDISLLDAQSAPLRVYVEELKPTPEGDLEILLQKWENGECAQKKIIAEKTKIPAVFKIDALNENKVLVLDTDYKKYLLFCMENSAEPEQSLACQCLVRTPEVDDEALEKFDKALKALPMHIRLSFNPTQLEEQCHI
The data set is described as follows: Binding affinity to bovine beta-lactoglobulins at 100 uM by ultrafiltration/HPLC method. The procedure, abridged: (§2)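 Ultrafiltration sampling with HPLC analysis. Ligand at 100 μM was allowed to interact with βLG at 50 μM, and the fraction of ligand found in the retentate was quantified as a percentage.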

In data set [3] the test system is Rangifer tarandus. Briefly: Binding affinity to reindeer beta-lactoglobulin at 100 uM by ultrafiltration/HPLC method. The procedure, abridged:
as §2

For data set [4], the target named is T1, Beta-lactoglobulin (Bos taurus). Briefly: Binding affinity to bovine beta-lactoglobulins assessed as aggregate diameter size formed at 200 uM by dynamic light scattering method. The procedure, abridged:
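Retinoid at 200 μM diluted in PBS and measured by dynamic light scattering as mean intensity and particle diameter (kCps/nm). Bovine βLG was then added to the cuvette at 50 μM, and a second run followed a 30 min stabilization phase.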

Data set [5] is described as follows: Solubility assessed as aggregate formation at <= pH 4 by dynamic light scattering method. The format is physicochemical. To be noted: buffer. The method in brief: (§3)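 Retinoids diluted in acid buffer spanning pH 2.0 to 7.0 and examined by dynamic light scattering for aggregate signal.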
Data set [6] is described as follows: Solubility in PBS assessed as aggregate diameter size at 200 uM by dynamic light scattering method.
The target in data set [7] is T1, Beta-lactoglobulin (Bos taurus). Briefly: (§4) Binding affinity to bovine beta-lactoglobulins by fluorescence spectroscopy.
The subject of data set [8] is Rangifer tarandus. Described as §1.
Data set [9] in a line: Solubility assessed as lowest drug level in which detectable aggregates formed by dynamic light scattering method. The format is physicochemical. The method in brief: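 Retinoid dilutions in PBS measured by dynamic light scattering. The critical concentration is the lowest level giving DLS-detectable aggregates. Concentrations ran up to 200 μM.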
The nature of data set [10]: Solubility assessed as aggregate formation at >= pH 5 by dynamic light scattering method. The format is physicochemical. As to conditions: buffer. The method in brief: as §3
Another data set concerns the target T2, Beta-lactoglobulin (Bos taurus, UniProt P02754).
T2 sequence (P02754 whole entry): T1 sequence (whole entry)
Described as §4.

Converted amounts (≈) assume the structure as drawn. The source made the active and inactive calls. The rule behind the calls is not given here.

One may read the Kd as the equilibrium constant for the complex coming apart. A low value points to a tighter complex. One may read the solubility as the dissolved amount per volume that the medium holds.

`CC1=C(/C=C/C(C)=C/C=C/C(C)=C/CO)C(C)(C)CCC1` [RETINOL] returned a Kd in data set [1] of 200 nM. In addition, the Activity is 7.9% in data set [2], 7.6% in the data set with Rangifer tarandus [3], 129 nm in data set [4] and 972.2 nm in data set [6]. Moreover, in data set [5], the solubility result was “Insoluble”.
In the case of `C/C(=C\c1ccc(C(=O)O)cc1)c1ccc2c(c1)C(C)(C)CCC2(C)C`, the outcome (in data set [7]; in the data set with Rangifer tarandus [8]; in data set [2]; with Rangifer tarandus [3]) was Active. The solubility was 50 µM (≈ 17.4 µg/mL) in [9] and “Insoluble” in data set [10]. The values for the Activity in [4] and in data set [6] were 243 nm and 848.5 nm, respectively.
As for `CC1=C(/C=C/c2ccc(/C=C/C(=O)O)cc2)C(C)(C)CCC1`, the figures for the Kd (at Beta-lactoglobulin; in data set [1]) were 153 nM and 107 nM, respectively. The Activity was 29.1% in data set [2], 18.8% in the data set with Rangifer tarandus [3], 188 nm in data set [4] and 668.7 nm in data set [6]. The values for the solubility in data set [9] and in [5] were 100 µM (≈ 29.6 µg/mL) and “Insoluble”, respectively.
As to `CC1=C(/C=C/C(C)=C/C=C/C(C)=C/C(=O)Nc2ccc(O)cc2)C(C)(C)CCC1` [FENRETINIDE], the result (in [7]; in the data set on Rangifer tarandus [8]; in data set [2]; in the data set on Rangifer tarandus [3]) was Active. Also, the solubility in [9] was 100 µM (≈ 39.2 µg/mL); in data set [10] it was “Insoluble”. The results for the Activity in [4] and in data set [6] were 424 nm and 818.1 nm, respectively.
As for `COC(=O)/C=C/c1ccc(/C=C/C2=C(C)CCCC2(C)C)cc1`, the result in data set [7] was Active. The Activity in data set [2] turned out to be 7%; in the data set with Rangifer tarandus [3], 11%; in data set [4], 276 nm; in data set [6] it was 791.6 nm. Further, the solubility entry in data set [10] is given as “Insoluble”.

For the origin of these results see ChEMBL document CHEMBL1156781, “The binding of synthetic retinoids to lipocalin beta-lactoglobulins” (J Med Chem, 2010).
